In ChEMBL document CHEMBL1122650, “Synthesis and central nervous system properties of 2-[(alkoxycarbonyl)amino]-4(5)-phenyl-2-imidazolines” (J Med Chem, 1984):
Activity calls are given as the source filed them. The rule behind the calls is not given here.

System: not listed separately
Experiment: HPLC capacity factor (k')
Assay type: ADME
Conditions: not given
In the case of `COC(=O)NC1=NC(c2cccc(C)c2)CN1` (configuration not stated), the “Log k'” value is reported as 0.26. With `COC(=O)NC1=NC(c2ccccc2[S+](C)[O-])CN1C` (configuration not stated) the “Log k'” value was -0.87. In the case of `COC(=O)NC1=NC2(CCc3ccccc32)CN1` (configuration not stated), the “Log k'” value is reported as 0.3. In the case of `CCCCCCc1ccc(C2CN=C(NC(=O)OC)N2)cc1` (configuration not stated), the “Log k'” value is reported as 2.28. With `CC(C)OC(=O)NC1=NC(c2ccccc2Cl)CN1C` (configuration not stated) the “Log k'” value was 1.08. With `COC(=O)NC1=NC(c2ccc(OC(C)=O)cc2)CN1C` (configuration not stated) the “Log k'” value was 0.2. With `CCOC(=O)NC1=NC(c2ccc(C(C)C)cc2)CN1` (configuration not stated) the “Log k'” value was 1.3. For `COC(=O)NC1=NC(c2ccccc2)C(C)N1` (configuration not stated), the “Log k'” value was 0.15.

System: Mus musculus
Experiment: Compound was evaluated in vivo for reserpine hypothermia after oral administration in mouse.
Assay type: functional
Conditions: not given
Procedure, shortened: (§1)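 Male HLa (ICR) BR mice, 18-24 g, in groups of eight; reserpine 5 mg/kg ip given 2 h before oral test compound as aqueous solution. Rectal temperature taken hourly; 1-4-h hypothermia assessed by analysis of variance.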
For `COC(=O)NC1=NC(c2cccc(C)c2)CN1` (configuration not stated), the ED50 was 51 mg/kg.

System: Mus musculus
Experiment: Compound was evaluated in vivo for reserpine hypothermia after oral administration in mouse. Minimum active dose was reported, with the percent reversal at 10 mg/kg; I=inactive
Assay type: functional, organism-based
Parameters: dose 10 mg/kg
Conditions: not given
Procedure, shortened: as §1
For `COC(=O)NC1=NC(c2ccc(OC(C)=O)cc2)CN1C` (configuration not stated), the ED50 was “inactive”.

System: Mus musculus
Experiment: Evaluated in vivo for reserpine hypothermia after oral administration in mouse. Minimum active dose was reported; 10-30% reduction
Assay type: functional, organism-based
Conditions: not given
Procedure, shortened: as §1
For `CCOC(=O)NC1=NC(c2ccc(C(C)C)cc2)CN1` (configuration not stated), the ED50 was 10-30% reduction.

System: Mus musculus
Experiment: Compound was evaluated in vivo for reserpine hypothermia after oral administration in mouse. Minimum active dose was reported; Inactive
Assay type: functional, organism-based
Conditions: not given
Procedure, shortened: as §1
In the case of `COC(=O)NC1=NC(c2ccccc2[S+](C)[O-])CN1C` (configuration not stated), the ED50 is reported as “inactive”.

Organism: Mus musculus
Experiment: Evaluated for antagonism of reserpine induced hypothermia;I= Inactive
Assay type: functional, organism-based
Conditions: not given
Procedure, shortened: as §1
In the case of `CCCCCCc1ccc(C2CN=C(NC(=O)OC)N2)cc1` (configuration not stated), the HYPO is reported as “inactive”. With `CCOC(=O)NC1=NC(c2ccc(C(C)C)cc2)CN1` (configuration not stated) the HYPO was “inactive”.

Organism: Mus musculus
Experiment: Mouse behavior activity was determined; Depressant-Stimulant
Assay type: functional, organism-based
Conditions: not given
Procedure, shortened: (§2)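 Male Simonsen (ICR) fBR mice, 18-24 g, groups of three, given 3, 10, 30, 100, 300 or 1000 mg/kg ip as aqueous solution and observed for behavioral profile; deaths followed up to 7 days.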
In the case of `CC(C)OC(=O)NC1=NC(c2ccccc2Cl)CN1C` (configuration not stated), the Mouse behavior activity is reported as “Depressant-Stimulant”.

Organism: Mus musculus
Experiment: Mouse behavior activity was determined; Dwk=Depressant Weak
Assay type: functional, organism-based
Conditions: not given
Procedure, shortened: as §2
In the case of `CCCCCCc1ccc(C2CN=C(NC(=O)OC)N2)cc1` (configuration not stated), the Mouse behavior activity is reported as “Depressant - weak”. With `CCOC(=O)NC1=NC(c2ccc(C(C)C)cc2)CN1` (configuration not stated) the Mouse behavior activity was “Depressant - weak”.

Organism: Mus musculus
Experiment: Mouse behavior activity was determined; Dwk=Depressant (Weak)
Assay type: functional, organism-based
Conditions: not given
Procedure, shortened: as §2
With `COC(=O)NC1=NC(c2ccc(OC(C)=O)cc2)CN1C` (configuration not stated) the Mouse behavior activity was “Depressant - weak”.

Organism: Mus musculus
Experiment: Mouse behavior activity was determined; Stimulant Weak
Assay type: functional, organism-based
Conditions: not given
Procedure, shortened: as §2
In the case of `COC(=O)NC1=NC(c2ccccc2)C(C)N1` (configuration not stated), the Mouse behavior activity is reported as “Stimulant Weak”.

Organism: Mus musculus
Experiment: Mouse behavior activity was determined;D= Depressant.
Assay type: functional, organism-based
Conditions: not given
In the case of `COC(=O)NC1=NC(c2cccc(C)c2)CN1` (configuration not stated), the Mouse behavior activity is reported as “Depressant”.

Organism: Mus musculus
Experiment: Mouse behavior activity was determined; Depressant
Assay type: functional, organism-based
Conditions: not given
Procedure, shortened: as §2
For `COC(=O)NC1=NC2(CCc3ccccc32)CN1` (configuration not stated), the Mouse behavior activity was “Depressant”.

Organism: Mus musculus
Experiment: Compound was evaluated for antagonism of reserpine induced hypothermia;. 5-2.5 excessive variability.
Assay type: functional, organism-based
Conditions: not given
Procedure, shortened: as §1
With `COC(=O)NC1=NC(c2cccc(C)c2)CN1` (configuration not stated) the HYPO was “excessive variability”.

Organism: Mus musculus
Experiment: Compound was evaluated for antagonism of reserpine induced hypothermia; I=inactive
Assay type: functional, organism-based
Conditions: not given
Procedure, shortened: as §1
With `COC(=O)NC1=NC(c2ccc(OC(C)=O)cc2)CN1C` (configuration not stated) the HYPO was “inactive”.

Organism: Mus musculus
Experiment: Compound was evaluated for maximal electroshock antagonism (MES) against mice
Assay type: functional
Conditions: not given
Procedure, shortened: (§3)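 Male HLa (ICR) BR mice, groups of eight to ten, dosed ip (aqueous solution) 15 min before transcorneal electroshock (50 mA, 0.2 s). End point: abolition of tonic hind-limb extension; quantal ED50 by Litchfield-Wilcoxon.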
For `COC(=O)NC1=NC(c2cccc(C)c2)CN1` (configuration not stated), the ED50 was 100 mg/kg. Work on `COC(=O)NC1=NC2(CCc3ccccc32)CN1` (configuration not stated) yielded an ED50 of 75 mg/kg. In the case of `CC(C)OC(=O)NC1=NC(c2ccccc2Cl)CN1C` (configuration not stated), the ED50 is reported as 35 mg/kg. For `COC(=O)NC1=NC(c2ccccc2)C(C)N1` (configuration not stated), the ED50 was 90 mg/kg.

Organism: Mus musculus
Experiment: Compound was evaluated for maximal electroshock antagonism (MES) against mice; I=inactive
Assay type: functional, organism-based
Conditions: not given
Procedure, shortened: as §3
With `COC(=O)NC1=NC(c2ccc(OC(C)=O)cc2)CN1C` (configuration not stated) the ED50 was “inactive”.

Organism: Mus musculus
Experiment: Compound was evaluated for maximal electroshock antagonism (MES) against mice; Inactive
Assay type: functional, organism-based
Conditions: not given
Procedure, shortened: as §3
With `CCOC(=O)NC1=NC(c2ccc(C(C)C)cc2)CN1` (configuration not stated) the ED50 was “inactive”.

Organism: Mus musculus
Experiment: Compound was evaluated for maximal electroshock antagonism (MES) against mice; Inactive.
Assay type: functional, organism-based
Conditions: not given
Procedure, shortened: as §3
In the case of `CCCCCCc1ccc(C2CN=C(NC(=O)OC)N2)cc1` (configuration not stated), the ED50 is reported as “inactive”.

Organism: Mus musculus
Experiment: Righting ability was determined in mice after rapid rolling (aroused)
Assay type: functional
Conditions: not given
Procedure, shortened: (§4)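 Male Simonsen (ICR) fBR mice, 18-24 g, groups of ten, dosed with aqueous compound. Righting ability checked before (unaroused) and after (aroused) rapid rolling in the hand; ED50 by Litchfield-Wilcoxon method.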
`COC(=O)NC1=NC(c2cccc(C)c2)CN1` (configuration not stated) gave a Loss of righting reflex of 157 mg/kg.

Organism: Mus musculus
Experiment: Righting ability was determined in mice […] rapid rolling (aroused)
Assay type: functional
Conditions: not given
Procedure, shortened: as §4
Compound `CC(C)OC(=O)NC1=NC(c2ccccc2Cl)CN1C` (configuration not stated) has a Loss of righting reflex of 67 mg/kg.

Organism: Mus musculus
Experiment: Righting ability was determined in mice before rapid rolling (unaroused)
Assay type: functional
Conditions: not given
Procedure, shortened: as §4
`COC(=O)NC1=NC(c2cccc(C)c2)CN1` (configuration not stated) showed a Loss of righting reflex of 100 mg/kg. In the case of `COC(=O)NC1=NC2(CCc3ccccc32)CN1` (configuration not stated), the Loss of righting reflex is reported as 200 mg/kg. In the case of `CC(C)OC(=O)NC1=NC(c2ccccc2Cl)CN1C` (configuration not stated), the Loss of righting reflex is reported as 46 mg/kg.

System: not listed separately
Experiment: Lethal dose in mouse, in groups of ten
Assay type: toxicity, organism-based
Conditions: in vivo
With `COC(=O)NC1=NC(c2cccc(C)c2)CN1` (configuration not stated) the LD50 was 500 mg/kg. In the case of `COC(=O)NC1=NC2(CCc3ccccc32)CN1` (configuration not stated), the LD50 is reported as 700 mg/kg. For `CCCCCCc1ccc(C2CN=C(NC(=O)OC)N2)cc1` (configuration not stated), the LD50 was 200 mg/kg. `CC(C)OC(=O)NC1=NC(c2ccccc2Cl)CN1C` (configuration not stated) showed an LD50 of 700 mg/kg. Work on `COC(=O)NC1=NC(c2ccc(OC(C)=O)cc2)CN1C` (configuration not stated) yielded an LD50 of 700 mg/kg. `CCOC(=O)NC1=NC(c2ccc(C(C)C)cc2)CN1` (configuration not stated) showed an LD50 of 200 mg/kg. `COC(=O)NC1=NC(c2ccccc2)C(C)N1` (configuration not stated) gave an LD50 of 200 mg/kg.
